Key:
Assay type in all cases: functional
[1] = tested on: Staphylococcus epidermidis; assay: Antimicrobial activity against Staphylococcus epidermidis ATCC 12228 after 24 hrs by disk diffusion method
Method in brief: (§1)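 Paper discs (6.25 mm diameter; Whatman no.1, dry-heat sterilized 140 °C, 1 h) soaked in test compound at a known concentration, placed on nutrient agar seeded with organism; solvent and growth controls plus ciprofloxacin standard included. Plates inverted, incubated 24 h at 37 °C; inhibition zone diameters measured and compared with controls.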

Staphylococcus aureus = assay: Antimicrobial activity against Staphylococcus aureus ATCC 25923 after 24 hrs by disk diffusion method; method in brief: as §1
Escherichia coli = assay: Antimicrobial activity against Escherichia coli MTCC 443 after 24 hrs by disk diffusion method; method in brief: as §1

Q: How did the “inhibition zone (IZ)” value [1] turn out when `S=c1[nH]nc(-c2ccccc2)o1` was run?
A: The value was 18 mm.

Q: What about the “inhibition zone (IZ)” value (Staphylococcus aureus) of the same molecule?
A: The value was 22 mm.

Q: And the “inhibition zone (IZ)” value (Escherichia coli)?
A: Its value is 20 mm.

Q: With `CC(=O)Oc1ccccc1-c1nnc(S)o1` as the molecule, how does the “inhibition zone (IZ)” value [1] read?
A: Its value is 26 mm.

Q: What about the “inhibition zone (IZ)” value (Staphylococcus aureus) of the same molecule?
A: The value was 24 mm.

Q: What about the “inhibition zone (IZ)” value (Escherichia coli) of the same molecule?
A: Its value is 25 mm.

Q: `Cc1ccc(-c2nnc(S)o2)cc1` was tested. Which “inhibition zone (IZ)” value [1] did it give?
A: The value was 16 mm.

Q: What about the “inhibition zone (IZ)” value (Staphylococcus aureus) of the same molecule?
A: The value was 20 mm.

Q: What about the “inhibition zone (IZ)” value (Escherichia coli) of the same molecule?
A: The value was 19 mm.

Q: For `Sc1nnc(-c2cccnc2)o1`, which “inhibition zone (IZ)” value [1] is on record?
A: The value was 26 mm.

Q: And the “inhibition zone (IZ)” value (Staphylococcus aureus)?
A: The value was 25 mm.

Q: And the “inhibition zone (IZ)” value (Escherichia coli)?
A: The value was 21 mm.

Q: With `Cc1ccc(-c2nnc(-c3ccccc3O)o2)cc1` as the molecule, how does the “inhibition zone (IZ)” value [1] read?
A: The value was 22 mm.

Q: What about the “inhibition zone (IZ)” value (Staphylococcus aureus) of the same molecule?
A: The value was 20 mm.

Q: And the “inhibition zone (IZ)” value (Escherichia coli)?
A: Its value is 19 mm.

Q: How did the “inhibition zone (IZ)” value [1] turn out when `Cc1ccccc1-c1nnc(-c2ccccc2O)o1` was run?
A: Its value is 24 mm.

Q: What about the “inhibition zone (IZ)” value (Staphylococcus aureus) of the same molecule?
A: The value was 23 mm.

Q: And the “inhibition zone (IZ)” value (Escherichia coli)?
A: The value was 23 mm.

Q: Which results are given for `Oc1ccccc1-c1nnc(-c2ccccc2)o1`?
A: inhibition zone (IZ) [1]: 18 mm; inhibition zone (IZ) (Staphylococcus aureus): 21 mm; inhibition zone (IZ) (Escherichia coli): 19 mm

Q: Which “inhibition zone (IZ)” value [1] does the source give for `c1ccc(-c2nnc(-c3cccnc3)o2)cc1` here?
A: The value was 25 mm.

Q: What about the “inhibition zone (IZ)” value (Staphylococcus aureus) of the same molecule?
A: Its value is 24 mm.

Q: What about the “inhibition zone (IZ)” value (Escherichia coli) of the same molecule?
A: Its value is 24 mm.

Q: `Oc1ccccc1-c1nnc(Cc2ccc3ccccc3c2)o1` was tested. Which “inhibition zone (IZ)” value [1] did it give?
A: Its value is 25 mm.

Q: And the “inhibition zone (IZ)” value (Staphylococcus aureus)?
A: The value was 23 mm.

Q: What about the “inhibition zone (IZ)” value (Escherichia coli) of the same molecule?
A: The value was 21 mm.

Q: How did the “inhibition zone (IZ)” value [1] turn out when `Oc1ccccc1-c1nnc(S)o1` was run?
A: Its value is 22 mm.

Q: What about the “inhibition zone (IZ)” value (Staphylococcus aureus) of the same molecule?
A: The value was 24 mm.

Q: And the “inhibition zone (IZ)” value (Escherichia coli)?
A: Its value is 18 mm.

Q: Which results are given for `O=C(O)c1cn(C2CC2)c2cc(N3CCNCC3)c(F)cc2c1=O` [CIPROFLOXACIN]?
A: inhibition zone (IZ) [1]: 30 mm; inhibition zone (IZ) (Staphylococcus aureus): 29 mm

From ChEMBL document CHEMBL1275307, “Design, synthesis and biological evaluation of 1,3,4-oxadiazole derivatives” (2010)
